Laboratory results: ChEMBL document CHEMBL4043132, “3-O-Substituted-3',4',5'-trimethoxyflavonols: Synthesis and cell-based evaluation as anti-prostate cancer agents” (Bioorg Med Chem, 2017)
pIC50: −log10 of the molar value. Blank lines part the entries; values can stand above or below the molecule they belong to.

How the values were obtained:
PC-3 [1] = experiment: Antiproliferative activity against human PC3 cells after 3 days by WST-1 assay; format: functional, cell-based; details: PC-3, 72 h
Method in brief: (§1)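 Cells from ATCC; PC-3 and LNCaP grown in RPMI-1640 and DU145 in EMEM, each with 10% FBS and 1% penicillin/streptomycin, 37 °C, 5% CO2. Seeded 3,200 cells/well and exposed for 3 days to at least five doses, with DMSO as vehicle control. WST-1 reagent added for 3 h at 37 °C, absorbance read at 430 nm. IC50 taken from a linear inhibition plot; mean ± SD of three independent experiments.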

DU-145 = experiment: Antiproliferative activity against human DU145 cells after 3 days by WST-1 assay; format: functional, cell-based; details: DU-145, 72 h; method in brief: as §1
LNCaP = experiment: Antiproliferative activity against human LNCAP cells after 3 days by WST-1 assay; format: functional, cell-based; details: 72 h; method in brief: as §1
PWR-1E = experiment: Antiproliferative activity against human PWR-1E cells after 3 days by WST-1 assay; format: cell-based; details: 72 h
Method in brief: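 PWR-1E benign prostate epithelial cells grown in keratinocyte serum-free medium with bovine pituitary extract and recombinant human EGF. Seeded 3,200 cells/well and treated for 3 days at 37 °C, with DMSO as vehicle control. WST-1 reagent added for 3 h, absorbance read at 430 nm. IC50 from a linear inhibition plot over at least five doses; mean ± SD, n = 3.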

PC-3 [2] = experiment: Cell cycle arrest in human PC3 cells assessed as accumulation at G0/G1 phase at 10 uM after 16 hrs by propidium iodide staining-based flow cytometry (reference value: 34.1%); format: functional
PC-3 [3] = experiment: Cell cycle arrest in human PC3 cells assessed as accumulation at G0/G1 phase at 20 uM after 16 hrs by propidium iodide staining-based flow cytometry (reference value: 34.1%); format: functional
PC-3 [4] = experiment: Cell cycle arrest in human PC3 cells assessed as accumulation at G0/G1 phase at 10 uM after 24 hrs by propidium iodide staining-based flow cytometry (reference value: 37.5%); format: functional
PC-3 [5] = experiment: Cell cycle arrest in human PC3 cells assessed as accumulation at G0/G1 phase at 20 uM after 24 hrs by propidium iodide staining-based flow cytometry (reference value: 37.5%); format: functional
PC-3 [6] = experiment: Cell cycle arrest in human PC3 cells assessed as accumulation at S phase at 10 uM after 16 hrs by propidium iodide staining-based flow cytometry (reference value: 9.9%); format: functional
PC-3 [7] = experiment: Cell cycle arrest in human PC3 cells assessed as accumulation at S phase at 20 uM after 16 hrs by propidium iodide staining-based flow cytometry (reference value: 9.9%); format: functional
PC-3 [8] = experiment: Cell cycle arrest in human PC3 cells assessed as accumulation at S phase at 10 uM after 24 hrs by propidium iodide staining-based flow cytometry (reference value: 8.0%); format: functional
PC-3 [9] = experiment: Cell cycle arrest in human PC3 cells assessed as accumulation at S phase at 20 uM after 24 hrs by propidium iodide staining-based flow cytometry (reference value: 8.0%); format: functional
PC-3 [10] = experiment: Cell cycle arrest in human PC3 cells assessed as accumulation at G2/M phase at 10 uM after 16 hrs by propidium iodide staining-based flow cytometry (reference value: 32.3%); format: functional
PC-3 [11] = experiment: Cell cycle arrest in human PC3 cells assessed as accumulation at G2/M phase at 20 uM after 16 hrs by propidium iodide staining-based flow cytometry (reference value: 32.3%); format: functional
PC-3 [12] = experiment: Cell cycle arrest in human PC3 cells assessed as accumulation at G2/M phase at 10 uM after 24 hrs by propidium iodide staining-based flow cytometry (reference value: 27.8%); format: functional
PC-3 [13] = experiment: Cell cycle arrest in human PC3 cells assessed as accumulation at G2/M phase at 20 uM after 24 hrs by propidium iodide staining-based flow cytometry (reference value: 27.8%); format: functional
PC-3 [14] = experiment: Induction of apoptosis in human PC3 cells assessed as viable cells at 1 uM after 16 hrs by F2N12S and CYTOX AADvanced double staining-based flow cytometric analysis (reference value: 95%); format: functional; details: PC-3, 16 h, read-out: Activity
PC-3 [15] = experiment: Induction of apoptosis in human PC3 cells assessed as apoptotic cells at 1 uM after 16 hrs by F2N12S and CYTOX AADvanced double staining-based flow cytometric analysis (reference value: 2 to 3%); format: functional
PC-3 [16] = experiment: Induction of apoptosis in human PC3 cells assessed as necrotic cells at 1 uM after 16 hrs by F2N12S and CYTOX AADvanced double staining-based flow cytometric analysis (reference value: 2 to 3%); format: functional
PC-3 [17] = experiment: Induction of apoptosis in human PC3 cells assessed as viable cells at 5 uM after 16 hrs by F2N12S and CYTOX AADvanced double staining-based flow cytometric analysis (reference value: 95%); format: functional; details: PC-3, 16 h, read-out: Activity
PC-3 [18] = experiment: Induction of apoptosis in human PC3 cells assessed as apoptotic cells at 5 uM after 16 hrs by F2N12S and CYTOX AADvanced double staining-based flow cytometric analysis (reference value: 2 to 3%); format: functional
PC-3 [19] = experiment: Induction of apoptosis in human PC3 cells assessed as necrotic cells at 5 uM after 16 hrs by F2N12S and CYTOX AADvanced double staining-based flow cytometric analysis (reference value: 2 to 3%); format: functional
PC-3 [20] = experiment: Induction of apoptosis in human PC3 cells assessed as viable cells at 10 uM after 16 hrs by F2N12S and CYTOX AADvanced double staining-based flow cytometric analysis (reference value: 95%); format: functional; details: PC-3, 16 h, read-out: Activity
PC-3 [21] = experiment: Induction of apoptosis in human PC3 cells assessed as apoptotic cells at 10 uM after 16 hrs by F2N12S and CYTOX AADvanced double staining-based flow cytometric analysis (reference value: 2 to 3%); format: functional
PC-3 [22] = experiment: Induction of apoptosis in human PC3 cells assessed as necrotic cells at 10 uM after 16 hrs by F2N12S and CYTOX AADvanced double staining-based flow cytometric analysis (reference value: 2 to 3%); format: functional
PC-3 [23] = experiment: Induction of apoptosis in human PC3 cells assessed as viable cells at 20 uM after 16 hrs by F2N12S and CYTOX AADvanced double staining-based flow cytometric analysis (reference value: 95%); format: functional; details: PC-3, 16 h, read-out: Activity
PC-3 [24] = experiment: Induction of apoptosis in human PC3 cells assessed as apoptotic cells at 20 uM after 16 hrs by F2N12S and CYTOX AADvanced double staining-based flow cytometric analysis (reference value: 2 to 3%); format: functional
PC-3 [25] = experiment: Induction of apoptosis in human PC3 cells assessed as necrotic cells at 20 uM after 16 hrs by F2N12S and CYTOX AADvanced double staining-based flow cytometric analysis (reference value: 2 to 3%); format: functional
PC-3 [26] = experiment: Induction of apoptosis in human PC3 cells assessed as viable cells at 30 uM after 16 hrs by F2N12S and CYTOX AADvanced double staining-based flow cytometric analysis (reference value: 95%); format: functional; details: PC-3, 16 h, read-out: Activity
PC-3 [27] = experiment: Induction of apoptosis in human PC3 cells assessed as apoptotic cells at 30 uM after 16 hrs by F2N12S and CYTOX AADvanced double staining-based flow cytometric analysis (reference value: 2 to 3%); format: functional
PC-3 [28] = experiment: Induction of apoptosis in human PC3 cells assessed as necrotic cells at 30 uM after 16 hrs by F2N12S and CYTOX AADvanced double staining-based flow cytometric analysis (reference value: 2 to 3%); format: functional
PC-3 [29] = experiment: Induction of apoptosis in human PC3 cells assessed as viable cells at 50 uM after 16 hrs by F2N12S and CYTOX AADvanced double staining-based flow cytometric analysis (reference value: 95%); format: functional; details: PC-3, 16 h, read-out: Activity
PC-3 [30] = experiment: Induction of apoptosis in human PC3 cells assessed as apoptotic cells at 50 uM after 16 hrs by F2N12S and CYTOX AADvanced double staining-based flow cytometric analysis (reference value: 2 to 3%); format: functional
PC-3 [31] = experiment: Induction of apoptosis in human PC3 cells assessed as necrotic cells at 50 uM after 16 hrs by F2N12S and CYTOX AADvanced double staining-based flow cytometric analysis (reference value: 2 to 3%); format: functional
PC-3 [32] = experiment: Induction of apoptosis in human PC3 cells assessed as viable cells at 100 uM after 16 hrs by F2N12S and CYTOX AADvanced double staining-based flow cytometric analysis (reference value: 95%); format: functional; details: PC-3, 16 h, read-out: Activity
PC-3 [33] = experiment: Induction of apoptosis in human PC3 cells assessed as apoptotic cells at 100 uM after 16 hrs by F2N12S and CYTOX AADvanced double staining-based flow cytometric analysis (reference value: 2 to 3%); format: functional
PC-3 [34] = experiment: Induction of apoptosis in human PC3 cells assessed as necrotic cells at 100 uM after 16 hrs by F2N12S and CYTOX AADvanced double staining-based flow cytometric analysis (reference value: 2 to 3%); format: functional

SMILES: CCCCN(CCCC)CCCCOc1c(-c2cc(OC)c(OC)c(OC)c2)oc2ccccc2c1=O
pIC50 (PC-3 [1]): 5.28 | pIC50 (DU-145): 4.82 | pIC50 (LNCaP): 5.11

SMILES: O=c1c(O)c(-c2ccc(O)c(O)c2)oc2cc(O)ccc12 [FISETIN]
pIC50 (PC-3 [1]): < 4.30 | pIC50 (DU-145): < 4.30 | pIC50 (LNCaP): 4.47

SMILES: CCCCCN(CCCCC)CCCCOc1c(-c2cc(OC)c(OC)c(OC)c2)oc2ccccc2c1=O
pIC50 (PC-3 [1]): 5.10 | pIC50 (DU-145): 4.90 | pIC50 (LNCaP): 5.01

SMILES: CCCCCOc1c(-c2cc(OC)c(OC)c(OC)c2)oc2ccccc2c1=O
pIC50 (PC-3 [1]): 4.65 | pIC50 (DU-145): < 4.30 | pIC50 (LNCaP): 4.81

SMILES: CCCC(C)Oc1c(-c2cc(OC)c(OC)c(OC)c2)oc2ccccc2c1=O (stereo not given)
pIC50 (PC-3 [1]): 4.31 | pIC50 (DU-145): < 4.30 | pIC50 (LNCaP): 4.82

The next lines start with results.

pIC50 (PC-3 [1]): < 4.30 | pIC50 (DU-145): < 4.30 | pIC50 (LNCaP): < 4.30
SMILES: CCCCCCCOc1c(-c2cc(OC)c(OC)c(OC)c2)oc2ccccc2c1=O

pIC50 (PC-3 [1]): 5.18 | pIC50 (DU-145): 4.48 | pIC50 (LNCaP): 5.00
SMILES: CCN(CC)CCCCCOc1c(-c2cc(OC)c(OC)c(OC)c2)oc2ccccc2c1=O

pIC50 (PC-3 [1]): 5.17 | pIC50 (DU-145): < 4.30 | pIC50 (LNCaP): 5.11
SMILES: CCCCN(CCCC)CCCCCOc1c(-c2cc(OC)c(OC)c(OC)c2)oc2ccccc2c1=O

pIC50 (PC-3 [1]): 4.86 | pIC50 (DU-145): 4.88 | pIC50 (LNCaP): 4.87
SMILES: CCN(CC)CCCCOc1c(-c2cc(OC)c(OC)c(OC)c2)oc2ccccc2c1=O

pIC50 (PC-3 [1]): 4.93 | pIC50 (DU-145): 5.55 | pIC50 (LNCaP): 5.24
SMILES: CCCOc1c(-c2cc(OC)c(OC)c(OC)c2)oc2ccccc2c1=O

pIC50 (PC-3 [1]): 5.59 | pIC50 (DU-145): 4.62 | pIC50 (LNCaP): 5.12
SMILES: CCCN(CCC)CCCCCOc1c(-c2cc(OC)c(OC)c(OC)c2)oc2ccccc2c1=O

pIC50 (PC-3 [1]): 6.05 | pIC50 (DU-145): 5.21 | pIC50 (LNCaP): 5.27
SMILES: CCOc1c(-c2cc(OC)c(OC)c(OC)c2)oc2ccccc2c1=O
pIC50 (PWR-1E): 5.09 | Activity (PC-3 [2]): 55.7% | Activity (PC-3 [3]): 59% | Activity (PC-3 [4]): 40.8% | Activity (PC-3 [5]): 48.6% | Activity (PC-3 [6]): 7.7% | Activity (PC-3 [7]): 4.6% | Activity (PC-3 [8]): 18.7% | Activity (PC-3 [9]): 11.8% | Activity (PC-3 [10]): 22.2% | Activity (PC-3 [11]): 24.5% | Activity (PC-3 [12]): 19.3% | Activity (PC-3 [13]): 17.9% | viability at 1 µM (PC-3 [14]): 94% | Activity (PC-3 [15]): 3% | Activity (PC-3 [16]): 3% | viability at 5 µM (PC-3 [17]): 95% | Activity (PC-3 [18]): 3% | Activity (PC-3 [19]): 3% | viability at 10 µM (PC-3 [20]): 95% | Activity (PC-3 [21]): 3% | Activity (PC-3 [22]): 3% | viability at 20 µM (PC-3 [23]): 93% | Activity (PC-3 [24]): 5% | Activity (PC-3 [25]): 5% | viability at 30 µM (PC-3 [26]): 94% | Activity (PC-3 [27]): 3% | Activity (PC-3 [28]): 3% | viability at 50 µM (PC-3 [29]): 92% | Activity (PC-3 [30]): 5% | Activity (PC-3 [31]): 5% | viability at 100 µM (PC-3 [32]): 91% | Activity (PC-3 [33]): 6% | Activity (PC-3 [34]): 6%
